ChEMBL document CHEMBL1127785, “[[omega-(Heterocyclylamino)alkoxy]benzyl]-2,4-thiazolidinediones as potent antihyperglycemic agents” (1994)
The source made the active and inactive calls. The calls are words filed in the database; no cut-off is given here.

Assays:
Mus musculus [1] = test: Percent reduction in area under glucose tolerance curve (AUC) was determined at 30 umol/kg dose of diet in mice; format: functional
Summary of the method: (§1)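 C57 Bl/6 ob/ob mice, 9–10 weeks old at purchase, 6–8 per group, kept at 26 ± 2 °C on a 12 h light/dark cycle. Compound was mixed into powdered diet, given fresh daily for 8 days. Mice were then fasted 5 h and given oral glucose 3 g/kg. Tail blood glucose was measured at 0, 45, 90 and 135 min by hexokinase/G6PDH. Read-out is % AUC reduction vs controls (trapezoid rule), Student's t-test.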

Mus musculus [2] = test: Percent reduction in area under glucose tolerance curve (AUC) was determined at 10 umol/kg dose of diet in mice; format: functional; summary of the method: as §1
Mus musculus [3] = test: Percent reduction in area under glucose tolerance curve (AUC) was determined at 3 umol/kg dose of diet in mice; format: functional; summary of the method: as §1
Mus musculus [4] = test: Percent reduction in area under glucose tolerance curve (AUC) was determined at 3000 umol/kg dose of diet in mice; format: functional; summary of the method: as §1
Mus musculus [5] = test: Percent reduction in area under glucose tolerance curve (AUC) was determined at 100 umol/kg dose of diet in mice; IA = No significant activity; format: functional, organism-based; summary of the method: as §1
Mus musculus [6] = species on record: Mus musculus; test: Antihyperglycemic potency dose producing approximately 25% reduction in area under glucose tolerance curve; format: functional; summary of the method: as §1
[7] = Selectivity ratio for Antihyperglycemic potency dose and No significant effect dose; format: functional
Mus musculus [8] = test: Percent reduction in area under glucose tolerance curve at 300 uM/kg dose in diet of mice.; format: functional; summary of the method: as §1
Mus musculus [9] = species on record: Mus musculus; test: No significant effect dose level on blood hemoglobin; format: functional
Summary of the method: (§2)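 Blood hemoglobin content was measured in C57 Bl/6 ob/ob mice after 8 days of compound given by dietary admixture. The value is the highest dose (µmol/kg of diet) with no significant reduction in blood hemoglobin.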

Mus musculus [10] = test: Percent reduction in area under glucose tolerance curve at 100 uM/kg dose in diet of mice.; format: functional; summary of the method: as §1
Mus musculus [11] = test: Percent reduction in area under glucose tolerance curve (AUC) was determined at 10 umol/kg dose of diet in mice; IA = No significant activity; format: functional, organism-based; summary of the method: as §1
Mus musculus [12] = species on record: Mus musculus; test: No significant effect dose level on blood hemoglobin.; format: functional; summary of the method: as §2
Mus musculus [13] = test: Percent reduction in area under glucose tolerance curve (AUC) was determined at 3 umol/kg dose of diet in mice; IA = No significant activity; format: functional, organism-based; summary of the method: as §1
Mus musculus [14] = test: Percent reduction in area under glucose tolerance curve (AUC) was determined at 300 umol/kg dose of diet in mice; IA = No significant activity; format: functional, organism-based; summary of the method: as §1
Mus musculus [15] = test: Percent reduction in area under glucose tolerance curve (AUC) was determined at 30 umol/kg dose of diet in mice; IA = No significant activity; format: functional, organism-based; summary of the method: as §1
Mus musculus [16] = test: Percent reduction in area under glucose tolerance curve (AUC) was determined at 1000 umol/kg dose of diet in mice; format: functional; summary of the method: as §1
Mus musculus [17] = test: Percent reduction in area under glucose tolerance curve (AUC) was determined at 1000 umol/kg dose of diet in mice; IA = No significant activity; format: functional, organism-based; summary of the method: as §1

`Cc1csc(N(C)CCOc2ccc(CC3SC(=O)NC3=O)cc2)n1` (stereo not given) showed a Reduction (Mus musculus [1]) of 53%, a Reduction (Mus musculus [2]) of 28% and a Reduction (Mus musculus [3]) of 14%.
In the case of `Cc1c(C)c2c(c(C)c1O)CCC(C)(COc1ccc(CC3SC(=O)NC3=O)cc1)O2` (stereo not given) [TROGLITAZONE], the Reduction (Mus musculus [4]) is reported as 48%, the Reduction (Mus musculus [5]) is reported as “inactive” and the Dose (Mus musculus [6]) is reported as 400 µM/kg. It also gave a Selectivity ratio [7] of 1.5, a Reduction (Mus musculus [8]) of 20% and a Dose (Mus musculus [9]) of 600 µM/kg.
In the case of `Cc1sc(N(C)CCOc2ccc(CC3SC(=O)NC3=O)cc2)nc1-c1ccccc1` (stereo not given), the Reduction (Mus musculus [1]) is reported as 20%, the Reduction (Mus musculus [10]) is reported as 37% and the Reduction (Mus musculus [11]) is reported as “Not significant”.
In the case of `CN(CCOc1ccc(CC2SC(=O)NC2=O)cc1)c1nc2ccccc2o1` (stereo not given) [BRL-48482], the Reduction (Mus musculus [1]) is reported as 52%, the Reduction (Mus musculus [10]) is reported as 57% and the Dose (Mus musculus [12]) is reported as 30 µM/kg. The Dose (Mus musculus [6]) was 3 µM/kg, the Selectivity ratio [7] was 10 and the Reduction (Mus musculus [8]) was 42%.
With `CN(CCOc1ccc(CC2SC(=O)NC2=O)cc1)c1nc2ccccc2s1` (stereo not given) the Reduction (Mus musculus [10]) was 51%, the Reduction (Mus musculus [2]) was 36% and the Reduction (Mus musculus [8]) was 66%. The Reduction (Mus musculus [13]) was “Not significant”.
`CN(CCOc1ccc(CC2SC(=O)NC2=O)cc1)c1ncccc1Cl` (stereo not given) gave a Reduction (Mus musculus [1]) of 15% and a Reduction (Mus musculus [8]) of 40%.
With `COc1ccc(NC(=O)NCCOc2ccc(CC3SC(=O)NC3=O)cc2)cc1` (stereo not given) the Reduction (Mus musculus [14]) was “Not significant”.
`CN(CCOc1ccc(CC2SC(=O)NC2=O)cc1)c1ncccn1` (stereo not given) showed a Reduction (Mus musculus [10]) of 43%, a Reduction (Mus musculus [2]) of 18% and a Dose (Mus musculus [6]) of 10 µM/kg. The Selectivity ratio [7] was 10, the Dose (Mus musculus [9]) was 100 µM/kg and the Reduction (Mus musculus [3]) was 18%.
`Cc1nc(N(C)CCOc2ccc(CC3SC(=O)NC3=O)cc2)sc1-c1ccccc1` (stereo not given) showed a Reduction (Mus musculus [10]) of 39%, a Reduction (Mus musculus [2]) of 27% and a Dose (Mus musculus [12]) of under 300 µM/kg. The Dose (Mus musculus [6]) was 3 µM/kg, the Selectivity ratio [7] was under 100 and the Reduction (Mus musculus [3]) was 33%.
In the case of `CN(CCOc1ccc(CC2SC(=O)NC2=O)cc1)c1ccc(Cl)cn1` (stereo not given), the Reduction (Mus musculus [15]) is reported as “Not significant” and the Reduction (Mus musculus [8]) is reported as 44%.
For `CN(CCOc1ccc(CC2SC(=O)NC2=O)cc1)C(=O)NCc1ccccc1` (stereo not given), the Reduction (Mus musculus [15]) was “Not significant” and the Reduction (Mus musculus [8]) was 41%.
For `CN(CCOc1ccc(CC2SC(=O)NC2=O)cc1)c1nc(-c2ccccc2)cs1` (stereo not given), the Reduction (Mus musculus [10]) was 34% and the Reduction (Mus musculus [15]) was “Not significant”.
In the case of `COc1cccc(N(C)CCOc2ccc(CC3SC(=O)NC3=O)cc2)n1` (stereo not given), the Reduction (Mus musculus [15]) is reported as “Not significant” and the Reduction (Mus musculus [8]) is reported as 35%.
In the case of `O=C(NCCOc1ccc(CC2SC(=O)NC2=O)cc1)Nc1ccc(Cl)cc1` (stereo not given), the Reduction (Mus musculus [14]) is reported as “Not significant”.
For `O=C1NC(=O)C(Cc2ccc(OCCNc3nc4ccccc4o3)cc2)S1` (stereo not given), the Reduction (Mus musculus [10]) was 44% and the Reduction (Mus musculus [15]) was “Not significant”.
In the case of `CC(COc1ccc(CC2SC(=O)NC2=O)cc1)N(C)c1nc2ccccc2o1` (stereo not given), the Reduction (Mus musculus [5]) is reported as “Not significant” and the Reduction (Mus musculus [8]) is reported as 38%.
With `CN(CCOc1ccc(CC2OC(=O)NC2=O)cc1)c1nc2ccccc2o1` (stereo not given) the Reduction (Mus musculus [10]) was 23%, the Reduction (Mus musculus [15]) was “Not significant” and the Reduction (Mus musculus [8]) was 41%. The Reduction (Mus musculus [16]) was 52%.
For `Cc1ccnc(N(C)CCOc2ccc(CC3SC(=O)NC3=O)cc2)c1` (stereo not given), the Reduction (Mus musculus [1]) was 34%, the Reduction (Mus musculus [8]) was 41% and the Reduction (Mus musculus [13]) was “Not significant”.
Work on `Cc1ccc(N(C)CCOc2ccc(CC3SC(=O)NC3=O)cc2)nc1` (stereo not given) yielded a Reduction (Mus musculus [1]) of 18%, a Reduction (Mus musculus [10]) of 19% and a Reduction (Mus musculus [8]) of 35%.
For `O=C(NCCOc1ccc(CC2SC(=O)NC2=O)cc1)Nc1ccc(F)cc1` (stereo not given), the Reduction (Mus musculus [17]) was “Not significant”.
In the case of `CN(CCOc1ccc(CC2CC(=O)NC2=O)cc1)c1nc2ccccc2o1` (stereo not given), the Reduction (Mus musculus [14]) is reported as “Not significant”.
For `CC1(COc2ccc(CC3SC(=O)NC3=O)cc2)CCCCC1` (stereo not given) [CIGLITAZONE], the Reduction (Mus musculus [4]) was 41% and the Reduction (Mus musculus [14]) was “inactive”.
In the case of `CN(CCOc1ccc(CC2SC(=O)NC2=O)cc1)c1ccncc1` (stereo not given), the Reduction (Mus musculus [11]) is reported as “Not significant”.
In the case of `CN(CCOc1ccc(CC2[Se]C(=O)NC2=O)cc1)c1nc2ccccc2o1` (stereo not given), the Reduction (Mus musculus [10]) is reported as 45% and the Reduction (Mus musculus [11]) is reported as “Not significant”.
In the case of `O=C1NC(=O)C(Cc2ccc(OCCNC(=S)Nc3ccccc3)cc2)S1` (stereo not given), the Reduction (Mus musculus [10]) is reported as 10%, the Reduction (Mus musculus [15]) is reported as “Not significant” and the Reduction (Mus musculus [16]) is reported as 43%.
Compound `CN(CCSc1ccc(CC2SC(=O)NC2=O)cc1)c1nc2ccccc2o1` (stereo not given) has a Reduction (Mus musculus [10]) of 20%.
In the case of `O=C1NC(=O)C(Cc2ccc(OCCN(Cc3ccccc3)c3nc4ccccc4s3)cc2)S1` (stereo not given), the Reduction (Mus musculus [5]) is reported as “Not significant” and the Reduction (Mus musculus [8]) is reported as 56%.
In the case of `CN(CCOc1ccc(CC2SC(=O)NC2=O)cc1)c1cnccn1` (stereo not given), the Reduction (Mus musculus [10]) is reported as 46% and the Reduction (Mus musculus [11]) is reported as “Not significant”.
